ChEMBL document CHEMBL1126221, “Antimitotic agents: structure-activity studies with some pyridine derivatives” (J Med Chem, 1992)
“And” between values parts separate entries of the source, which are not always exact repeats. Equal entries are not always repeated.

Tests used:
L1210 (mouse) = experiment: Compound was evaluated for antitumor activity against mice implanted with lymphatic leukemia L1210 cells (10e6 tumor cells) after intraperitoneal administration of 50 mg/kg per injection (single dose on day 1); conditions: L1210, ip, 24 h
L1210 [1] = experiment: Effect of the compound(10 uM) on DNA synthesis in L1210 cells in culture measured as incorporation of [3H]L-Leu; format: functional, Mus musculus; conditions: in the assay text read “protein synthesis” for “DNA synthesis”
Summary of the method: (§1)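 Cultured L1210 cells were treated with agent at 2.5–50 μM. Labeled precursor incorporation is reported as percent of control: [3H]dThd into DNA, […] into DNA and RNA, and [3H]L-Leu into protein.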

L1210 [2] = experiment: Effect of the compound(10 uM) on DNA synthesis in L1210 cells in culture measured as incorporation of [3H]dThd; format: functional, Mus musculus
Summary of the method: as §1

L1210 [3] = experiment: Effect of the compound(10 uM) on DNA synthesis in L1210 cells in culture measured as incorporation of [5-3H]-Urd; format: functional, Mus musculus
L1210 [4] = experiment: Effect of the compound(10 uM) on RNA synthesis in L1210 cells in culture measured as incorporation of [5-3H]-Urd; format: functional, Mus musculus
Summary of the method: as §1

L1210 [5] = experiment: Effect of the compound(2.5 uM) on DNA synthesis in L1210 cells in culture measured as incorporation of [3H]L-Leu; format: functional, Mus musculus; conditions: in the assay text read “protein synthesis” for “DNA synthesis”
Summary of the method: as §1

L1210 [6] = experiment: Concentration required to inhibit proliferation of cultured lymphoid leukemia L1210 cells to 50% growth over 48 hours; format: functional, cell-based; conditions: Mus musculus, L1210, 48 h
Summary of the method: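 Cultured lymphoid leukemia L1210 cells were exposed to agent for 48 h. IC50 is the micromolar concentration that holds proliferation to 50% growth.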

L1210 [7] = experiment: Effect of the compound(2.5 uM) on RNA synthesis in L1210 cells in culture measured as […]; format: functional, Mus musculus
L1210 [8] = experiment: Effect of the compound(5 uM) on DNA synthesis in L1210 cells in culture measured as incorporation of [3H]-L-Leu; format: functional, Mus musculus; conditions: in the assay text read “protein synthesis” for “DNA synthesis”
Summary of the method: as §1

L1210 [9] = experiment: Effect of the compound(5 uM) on DNA synthesis in L1210 cells in culture measured as incorporation of [5-3H]-Urd; format: functional, Mus musculus
Summary of the method: as §1

L1210 [10] = experiment: Effect on the mitosis of cultured L1210 cells measured in metaphase at 12 hours and 0 uM concentration; format: functional, Mus musculus
Summary of the method: (§2)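 Cultured L1210 cells were exposed for 12 h to 0, 3, 10, 30, 50 or 100 μM agent. Read-out was the percentage of cells in metaphase.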

L1210 [11] = experiment: Effect on the mitosis of cultured L1210 cells measured in metaphase at 12 hours and 10 uM concentration; format: functional, Mus musculus
Summary of the method: as §2

L1210 [12] = experiment: Effect on the mitosis of cultured L1210 cells measured in metaphase at 12 hours and 100 uM concentration; format: functional, Mus musculus
Summary of the method: as §2

L1210 [13] = experiment: Effect on the mitosis of cultured L1210 cells measured in metaphase at 12 hours and 3 uM concentration; format: functional, Mus musculus
Summary of the method: as §2

P388 [14] = experiment: Compound was evaluated for antitumor activity against mice implanted with lymphatic leukemia P388 cells (10e6 tumor cells) after intraperitoneal administration of 13 mg/kg per injection (1-5 days); format: functional; conditions: Mus musculus, P388, ip
Summary of the method: (§3)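 Mice implanted ip with 10⁶ lymphocytic leukemia P388 cells; drug given ip on days 1-5. Read-out is % increase in life span (% ILS) versus untreated controls, reported at the highest nontoxic dose tested.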

L1210 [15] = experiment: Effect of the compound(2.5 uM) on DNA synthesis in L1210 cells in culture measured as incorporation of [5-3H]-Urd; format: functional, Mus musculus
L1210 [16] = experiment: Effect on the mitosis of cultured L1210 cells measured in metaphase at 12 hours and 30 uM concentration; format: functional, Mus musculus
Summary of the method: as §2

L1210 [17] = experiment: Effect of the compound(5 uM) on RNA synthesis in L1210 cells in culture measured as […]; format: functional, Mus musculus
L1210 [18] = experiment: Effect of the compound(25 uM) on DNA synthesis in L1210 cells in culture measured as incorporation of [3H]L-Leu; format: functional, Mus musculus; conditions: in the assay text read “protein synthesis” for “DNA synthesis”
Summary of the method: as §1

L1210 [19] = experiment: Effect of the compound(25 uM) on DNA synthesis in L1210 cells in culture measured as incorporation of [3H]dThd; format: functional, Mus musculus
Summary of the method: as §1

L1210 [20] = experiment: Effect of the compound(25 uM) on DNA synthesis in L1210 cells in culture measured as incorporation of [5-3H]-Urd; format: functional, Mus musculus
Summary of the method: as §1

L1210 [21] = experiment: Effect of the compound(25 uM) on RNA synthesis in L1210 cells in culture measured as […]; format: functional, Mus musculus
P388 [22] = experiment: Compound was evaluated for antitumor activity against mice implanted with lymphatic leukemia P388 cells (10e6 tumor cells) after intraperitoneal administration of 75 mg/kg per injection (1-5 days); format: functional; conditions: Mus musculus, P388, ip
Summary of the method: as §3

L1210 [23] = experiment: Compound was tested in vivo against mitosis of […] metaphase after 12 hr at 400 mg/kg dose; format: functional, Mus musculus
Summary of the method: (§4)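 Mice implanted ip with L1210 leukemia cells got a single ip injection of test agent or control. Cells were harvested 6, 12 and 24 h after treatment and scored for percentage of cells in metaphase.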

L1210 [24] = experiment: Compound was tested in vivo against mitosis of […] metaphase after 12 hr at 600 mg/kg dose; format: functional, Mus musculus
Summary of the method: as §4

L1210 [25] = experiment: Compound was tested in vivo against mitosis of […] metaphase after 24 hr at 400 mg/kg dose; format: functional, Mus musculus
Summary of the method: as §4

L1210 [26] = experiment: Compound was tested in vivo against mitosis of […] metaphase after 24 hr at 600 mg/kg dose; format: functional, Mus musculus
Summary of the method: as §4

L1210 [27] = experiment: Compound was tested in vivo against mitosis of […] metaphase after 6 hr at 400 mg/kg dose; format: functional, Mus musculus
Summary of the method: as §4

L1210 [28] = experiment: Compound was tested in vivo against mitosis of […] metaphase after 6 hr at 600 mg/kg dose; format: functional, Mus musculus
Summary of the method: as §4

L1210 [29] = experiment: Effect of the compound(50 uM) on DNA synthesis in L1210 cells in culture measured as incorporation of [3H]L-Leu; format: functional, Mus musculus; conditions: in the assay text read “protein synthesis” for “DNA synthesis”
Summary of the method: as §1

L1210 [30] = experiment: Effect of the compound(50 uM) on DNA synthesis in L1210 cells in culture measured as incorporation of [3H]dThd; format: functional, Mus musculus
Summary of the method: as §1

L1210 [31] = experiment: Effect of the compound(50 uM) on DNA synthesis in L1210 cells in culture measured as incorporation of [5-3H]-Urd; format: functional, Mus musculus
Summary of the method: as §1

L1210 [32] = experiment: Effect of the compound(50 uM) on RNA synthesis in L1210 cells in culture measured as incorporation of [5-3H]-Urd; format: functional, Mus musculus
Summary of the method: as §1

L1210 [33] = experiment: Effect on the mitosis of cultured L1210 cells measured ain metaphase t 12 hours and 3 uM concentration; format: functional, Mus musculus
Summary of the method: as §2

L1210 [34] = experiment: Effect on the mitosis of cultured L1210 cells measured in metaphase at 12 hours and 50 uM concentration; format: functional, Mus musculus
Summary of the method: as §2

L1210 [35] = experiment: Effect on the mitosis of cultured L1210 cells measured in metaphase t 12 hours and 30 uM concentration; format: functional, Mus musculus
Summary of the method: as §2

P388 [36] = experiment: Compound was evaluated for antitumor activity against mice implanted with lymphatic leukemia P388 cells (10e6 tumor cells) after intraperitoneal administration of 240 mg/kg per injection (1-5 days); format: functional; conditions: Mus musculus, P388, ip
Summary of the method: as §3

P388 [37] = experiment: Compound was evaluated for antitumor activity against mice implanted with lymphatic leukemia P388 cells (10e6 tumor cells) after intraperitoneal administration of 300 mg/kg per injection (1-5 days); format: functional; conditions: Mus musculus, P388, ip
Summary of the method: as §3

| Structure (SMILES) | Control (L1210 [1]) [%] | Uridine incorporation into DNA (% of control) (L1210 [3]) | Control (L1210 [4]) [%] | IC50 (L1210 [6]) [µM] | Control (L1210 [8]) [%] | Control (L1210 [9]) | Cells in metaphase (L1210 [10]) [%] | Cells in metaphase (L1210 [11]) [%] | Cells in metaphase (L1210 [12]) [%] | Cells in metaphase (L1210 [13]) [%] | Cells in metaphase (L1210 [16]) [%] | Control (L1210 [17]) [%] | Control (L1210 [18]) [%] | Control (L1210 [20]) | Control (L1210 [21]) [%] | other results |
| --- | --- | --- | --- | --- | --- | --- | --- | --- | --- | --- | --- | --- | --- | --- | --- | --- |
| CCOC(=O)Nc1cc(N(C)CC(O)c2ccccc2)c(N)c(N)n1 (stereo unspecified) | – | – | – | – | – | – | – | – | – | – | – | – | – | – | – | ILS at 50 mg/kg (L1210 (mouse)): 4% |
| CCOC(=O)Nc1cc(NC(C)/C(=N/O)c2ccc(OC)cc2)c([N+](=O)[O-])c(N)n1 (stereo unspecified) | 82 | 39% | 35 | 4.2 | 87 | 60% | 2 | 26 | 2 | 6 | 24 | 47 | – | – | – | Control (L1210 [2]): 44%; Control (L1210 [5]): 69%; Control (L1210 [7]): 55%; ILS at 13 mg/kg (P388 [14]): 84%; Control (L1210 [15]): 78% and 73% |
| COC(=O)Nc1cc(NC(C)/C(=N/O)c2ccccc2)c([N+](=O)[O-])c(N)n1 (stereo unspecified) | 40 | 46% and 62% | 52 | 5.8 | 79 | 52% and 89% | 2 | 3 | 14 | 3 | 25 | 86 | 26 | 65% | 64 | Control (L1210 [19]): 21%; ILS at 75 mg/kg (P388 [22]): 82% |
| CCOC(=O)Nc1cc(NC(C)/C(=N/O)c2ccccc2)c([N+](=O)[O-])c(N)n1 (stereo unspecified) | 79 | 38% and 42% | 55 | 32 | – | – | 2 | 3 | 5 | – | – | – | 101 | 25% and 13% | 22 | Cells in metaphase (L1210 [23]): 0.8%; Cells in metaphase (L1210 [24]): 1.4%; Cells in metaphase (L1210 [25]): 1.6%; Cells in metaphase (L1210 [26]): 0.4%; Cells in metaphase (L1210 [27]): 0.6%; Cells in metaphase (L1210 [28]): 0.9%; Control (L1210 [29]): 37%; Control (L1210 [30]): 12%; Control (L1210 [31]): 17%; Control (L1210 [32]): 24%; Cells in metaphase (L1210 [33]): 2%; Cells in metaphase (L1210 [34]): 14%; Cells in metaphase (L1210 [35]): 4%; ILS at 240 mg/kg (P388 [36]): 80% |
| CCOC(=O)Nc1cc(NC(C)C(=O)c2ccccc2)c([N+](=O)[O-])c(N)n1 (stereo unspecified) | – | – | – | 37 | – | – | – | – | – | – | – | – | – | – | – | ILS at 300 mg/kg (P388 [37]): 2% |
